The list is not random: actives were taken first. Their share in the collection is about 6.8%.
Her2 expr inh = lowers expression of human Her2 kinase; HER2 level % of control, % at 10 µM; 0.69% of 65,000 active; SKBR-3 HER2 protein level, AlphaScreen, 18-24 h; hits give low values; P04626;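 active = HER2 level under 5% of the carrier-only control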;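 note: 100% = DMSO carrier and 0% = 500 nM PU-H71 HSP90 inhibitor; lower value means stronger loss of Her2 protein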
Cdc25B block = human M-phase inducer phosphatase 2 inhibition. 0.1% of 65,000 active. inhibition, %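 (compounds tested at 10 µM final in the well)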. recombinant Cdc25B, OMFP fluorescence Ex485/Em525. P30305; in the data active = inhibition above about 50%
Target sequence (P30305 whole entry, looked up): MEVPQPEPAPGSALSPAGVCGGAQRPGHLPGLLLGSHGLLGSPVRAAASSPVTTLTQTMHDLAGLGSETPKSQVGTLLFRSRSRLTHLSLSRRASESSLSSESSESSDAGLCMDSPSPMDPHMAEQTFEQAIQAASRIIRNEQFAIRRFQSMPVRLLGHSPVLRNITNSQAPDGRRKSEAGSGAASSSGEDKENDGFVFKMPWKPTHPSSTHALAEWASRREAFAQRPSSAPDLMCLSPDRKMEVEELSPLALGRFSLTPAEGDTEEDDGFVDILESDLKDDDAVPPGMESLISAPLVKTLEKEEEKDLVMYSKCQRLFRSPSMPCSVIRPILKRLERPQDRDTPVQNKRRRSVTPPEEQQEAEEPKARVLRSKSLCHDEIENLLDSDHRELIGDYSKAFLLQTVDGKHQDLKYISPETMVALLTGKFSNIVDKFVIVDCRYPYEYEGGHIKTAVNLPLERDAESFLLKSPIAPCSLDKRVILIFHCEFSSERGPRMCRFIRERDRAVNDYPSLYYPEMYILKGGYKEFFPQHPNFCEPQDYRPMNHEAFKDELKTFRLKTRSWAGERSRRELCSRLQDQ
HEK293 NFkB inh = lowers PMA/ionomycin-induced NF-kB signal in HEK293 cells; HEK-293 NF-kB luciferase reporter, luminescence; inhibition, % at 3 µM; 0.21% of 62,000 active; AID 465;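 active = inhibition above the mean of all tested compounds plus 3 SD, cut at about 40% in these data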;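 note: 0% = stimulated DMSO wells and 100% = 10 µM reference inhibitor 5653914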
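System: NF-kB luciferase reporter HEK-293 cells | Replication: Single test | Control set: DMSO vs reference inhibitor | Evaluation: % inhibition | Schedule: 1 h pretreatment, 16 h stimulation, 37 °C | Probe or stimulus: PMA with ionomycin | Compound dosing: One dose, 3 µM | Detection: Luciferase luminescence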
DUSP1 inh = inhibitors of human MKP-1 phosphatase | P28562 | 0.15% of 65,000 active | inhibition, %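 (compounds tested at a single concentration somewhere between 10 and 100 µM)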 | recombinant MKP-1, OMFP hydrolysis fluorescence;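 active = inhibition above about 50%, limit read from the data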;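 note: 0% = DMSO max control wells and 100% = wells with enzyme stopped by NaOH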
M1 antag = blocks the rat M1 muscarinic receptor response to acetylcholine. P08482. CHO-M1 cells, Fluo-4 calcium, ACh EC80 antagonist mode; hits give low values. B-score at 10 µM. 3.4% of 64,000 active. AID 628;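 active = calcium fluorescence response, raw or row-and-column corrected B-score, differing from the plate sample mean either way at a set confidence level, mostly lower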
M1 ag = activates the M1 muscarinic receptor | 3% of 64,000 active | B-score at 10 µM | CHO-M1 cells, Fluo-4 calcium fluorescence, agonist mode; hits give high values;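 active = fluorescence rise, raw or as B-score row- and column-corrected plate score, outside the 99.7% band of its plate's samples, either direction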
M1 antag conf = M1 muscarinic receptor (rat) antagonism, confirmed; calcium response (max-min fluorescence) at 10 µM; CHO-M1 cells, Fluo-4 calcium, ACh EC80 antagonism; hits give low values; 43% of 1,700 active; AID 677; shares compounds with M1 antag;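 active = calcium response below the same-plate mean of wells given acetylcholine alone at its 80%-effect dose, minus 3 SD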;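 note: raw fluorescence intensity difference in arbitrary instrument units and not normalized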
mGluR4 antag = selectivity test for M1 antagonists: human mGluR4 receptor; fluorescence response (max-min) at 10 µM; shares compounds with M1 antag; CHO-mGluR4 calcium flux, Fluo-4 fluorescence, glutamate EC80; hits give low values; AID 678; 0.9% of 1,700 active;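 active = fluorescence response below the plate's average for near-maximal glutamate wells, less 3 SD of those wells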;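 note: raw unnormalized fluorescence span taken in the window right after glutamate addition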
Active calls of the source: *; . = no result given.

SMILES | Her2 expr inh | Cdc25B block | HEK293 NFkB inh | DUSP1 inh | M1 antag | M1 ag | M1 antag conf | mGluR4 antag
CN1CCN(c2ncnc3c2[nH]c2ccc(F)cc23)CC1 | 123 | -7 | . | -18 | -6.2* | 2.7 | 542 | 220
Cc1ccc(S(=O)(=O)NCC(c2ccccc2)N2CCN(CCC#N)CC2)cc1 (configuration not stated) | 98 | -9 | 7 | 6 | 0.47 | 0.49 | . | .
O=C(NCC(=O)N(Cc1ccc(F)cc1)C(C(=O)NC1CCCC1)c1ccco1)c1ccco1 (configuration not stated) | 104 | 7 | 10 | -12 | 0.61 | 1.1 | . | .
Cc1cc(C(=O)OCC(=O)N(C)C2CCS(=O)(=O)C2)c(C)n1-c1ccccc1 (configuration not stated) | 109 | 0 | 6 | 0 | -2.7* | 0.12 | 544 | 227
CCN1CCN(C(=O)C2CCN(Cc3nc(-c4ccc(Cl)cc4)oc3C)CC2)CC1 | 59 | -3 | 2 | 9 | 1.1 | 0.69 | . | .
CC(C)CC(NC(=O)C1CCC(C)CC1)C(=O)Nc1ccccn1 (configuration not stated) | 55 | -19 | 17 | 12 | -3.4* | 0.014 | 518 | 188
COc1cccc(OC)c1NC(=O)Cc1nn(C)c(=O)c2ccccc12 | 96 | 0 | 14 | -7 | 0.54 | 0.13 | . | .
CCOC(=O)N1CCN(C(=O)Nc2ccc3nc(C)c(C)nc3c2)CC1 | 89 | 1 | 4 | 5 | -0.32 | -0.081 | . | .
CCOc1ncccc1C(=O)OCC(=O)NCCc1ccc(OC)cc1 | 68 | -7 | 11 | 0 | 0.41 | 0.83 | . | .
Cn1c(SCC(=O)N2CCCCC2)nc2c([nH]c3ccccc32)c1=O | 86 | -2 | 8 | 16 | -3.5* | 0.18 | 443* | 260
COCCn1c(=N)c(C(=O)NCCc2ccc(OC)cc2)cc2c(=O)n3cccc(C)c3nc21 | 95 | 8 | 10 | -11 | -4.4* | 1.2 | 311* | 208
Clc1cc(Br)ccc1OCCOCCN1CCOCC1 | 100 | -17 | -1 | 10 | -0.73* | 0.034 | 448 | 226
N#CC(C(=O)NCc1ccco1)c1nc2ccccc2nc1N1CCOCC1 (configuration not stated) | 79 | 1 | 35 | 0 | -1.1 | 2.1 | . | .
COCCN(C(=O)CCC(=O)Nc1ccccn1)C(C(=O)NC1CCCC1)c1ccc(OC)cc1 (configuration not stated) | 103 | 21 | 12 | 3 | 0.21 | -0.28 | . | .
N#Cc1c(NC(=O)c2cc(-n3cnnc3)ccc2Cl)sc2c1CCCC2 | 65 | 0 | 6 | 38 | -3.2* | -0.51 | 630 | 229
COc1ccc(N2CCN(C(=O)CNC(=O)Cn3c(C)cc4ccccc4c3=O)CC2)cc1 | 115 | -3 | 20 | 2 | -2.4* | -0.86 | 642 | 245
C=CCn1c(SCc2c(C)noc2C)nnc1C1COc2ccccc2O1 (configuration not stated) | 127 | -27 | 14 | 7 | -0.5 | 2.3 | . | .
Cn1c(C(=O)NCCN2CCN(Cc3ccccc3)CC2)cc2c(=O)n(C)c3ccccc3c21 | 97 | 0 | 8 | 5 | -6.9* | 0.043 | 288* | 263
O=C(CCCSc1nc2ccccc2s1)Nc1nccs1 | 81 | -15 | 12 | -1 | -2.7* | -0.048 | 620 | 243
COc1ccc(S(=O)(=O)NCc2csc(C)n2)cc1 | 103 | -10 | 14 | 1 | 1.6 | -0.41 | . | .
Nn1c(-c2ccccn2)nnc1-c1ccccn1 | 104 | -3 | -3 | -4 | -3.1* | 0.62 | 683 | 231
O=C(Cn1c(=O)oc2cc(S(=O)(=O)N3CCc4ccccc43)ccc21)NC1CCCC1 | 96 | 6 | 6 | 0 | -4.3* | 0.06 | 503* | 186
CCOC(=O)c1cnc(-c2ccccc2)nc1N | 82 | -1 | -19 | 6 | -2.2* | -1.7 | 714 | 230
COc1ccc(NC(=O)CC2C(=O)N(c3cccc(OC)c3)C(=O)N2C2CCCCC2)cc1 (configuration not stated) | 96 | -4 | 18 | 7 | 0.89 | -0.096 | . | .
CCN1CCCC1CNC(=O)c1cc2c(-c3cccc(OC)c3)nn(C)c2s1 (configuration not stated) | 82 | -10 | 18 | 0 | -2.8* | 0.3 | 570 | 257
SMILES | Her2 expr inh | Cdc25B block | HEK293 NFkB inh | DUSP1 inh | M1 antag | M1 ag | M1 antag conf | mGluR4 antag
CC(C)c1ccc(N2C(=O)[C@@H]3Cc4ccccc4CN3C2=O)cc1 | 107 | -1 | 15 | -17 | -1.3* | -0.81 | 667 | 257
CC(C)N=C(NC#N)SCc1ccc(F)cc1 | 116 | -1 | -4 | 20 | 0.002 | -0.23 | . | .
O=c1c2[nH]c3ccccc3c2ncn1CCN1CCNCC1 | 65 | -2 | 5 | -7 | -3.1* | 0.2 | 719 | 230
CC(C)NC(=O)CCNC(=O)c1ccc(F)cc1 | 109 | -28 | 11 | 11 | -0.42 | -1.3 | . | .
O=c1c(CN2CCN(Cc3ccccc3)CC2)coc2ccc(Cl)cc12 | 116 | -3 | 7 | -6 | -4.2* | -0.83 | 365* | 194
CCC(Sc1nc(C)cc(=O)[nH]1)C(=O)Nc1nc2c(s1)CCCC2 (configuration not stated) | 83 | -12 | -2 | 4 | 0.059 | -0.17 | . | .
CCn1c(SCC(=O)Nc2ccc3c(c2)OCCO3)nnc1-c1ccco1 | 105 | -5 | 12 | 3 | 0.028 | -1.5 | . | .
CCC1(C)Cc2c(sc3c2c(=O)n(C)c2nnc(SCCc4ccccc4)n32)CO1 (configuration not stated) | 127 | -7 | 21 | 15 | -3.1* | -1 | 489* | 244
CC1CCCN(C(C(=O)Nc2ccc3c(c2)OCCO3)c2ccccc2)C1 (configuration not stated) | 92 | -7 | 12 | -12 | -0.55 | -0.32 | . | .
CN1CCN(c2ccccc2NC(=O)c2ccc(OCc3ccccc3)cc2)CC1 | 75 | -24 | 6 | -22 | -2.2* | 4.2 | 403* | 277
COc1cccc(C(=O)Nc2ncc3c(n2)CC(C)CC3=O)c1 (configuration not stated) | 95 | -8 | -6 | 7 | -0.00053 | -0.11 | . | .
O=C(NCCc1ccccc1)c1ccccc1NS(=O)(=O)N1CCCC1 | 74 | -8 | 3 | 22 | 0.1 | -0.17 | . | .
CCOC(=O)c1sc2nc3c(cc2c1N)COC(C)(C)C3 | 109 | -1 | -35 | 3 | -1.4 | 0.017 | . | .
Cc1ccccc1COc1ccc(/C(O)=C2/C(=O)C(=O)N(CCCn3ccnc3)C2c2ccco2)cc1 (configuration not stated) | 77 | 5 | . | 1 | -0.3 | -0.004 | . | .
CC(=O)N1CCc2cc(Br)cc(S(=O)(=O)NCCCN3CCC(C)CC3)c21 | 112 | -3 | 7 | -13 | -3.7* | 0.28 | 638 | 238
CCOC(=O)C1CCCN(C(=O)c2cc3c(C)nc4ccccc4c3o2)C1 (configuration not stated) | 82 | -10 | 18 | 16 | -2.7* | -0.44 | 486* | 143*

From PubChem BioAssay
